Test [1] deals with MDA-MB-435. The experiment in a line: Induction of apoptosis in human MDA-MB-435 cells assessed as viable cells at 2 uM after 24 hrs by annexin-V FITC/propidium iodide staining-based flow cytometry (reference value: 98.62 +/- 0.25%). The format is functional. Particulars: MDA-MB-435, 24 h, read-out: Activity. In a few lines: (§1)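 MDA-MB-435 cells treated 24 h, stained with annexin V-FITC/PI per kit instructions, analysed by flow cytometry. Quadrant statistics: lower right taken as apoptotic, upper right as necrotic or post-apoptotic necrotic. Representative of three similar experiments.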
A general note: Flow cytometry measures light scatter and fluorescence of single cells or particles in a stream.

For test [2], the system named is MDA-MB-435. The experiment in a line: Induction of apoptosis in human MDA-MB-435 cells assessed as downregulation of Bcl-2 protein expression at 0.25 to 1 uM after 12 hrs by Western blotting analysis. Type of test: functional, cell-based. Put shortly: (§2)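 Treated MDA-MB-435 cells lysed in ice-cold Tris-HCl pH 7.4 buffer with Triton, phosphatase and protease inhibitors. Lysates clarified, boiled in SDS loading buffer, run on 8-12% SDS-PAGE and blotted. Membranes blocked in 5% skim milk, probed with primary antibodies, then peroxidase secondaries with ECL detection. β-actin as loading control.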
In general terms: In western blotting, separated proteins are transferred to a membrane and probed.

For test [3], the system named is MDA-MB-435. The experiment in a line: Induction of apoptosis in human MDA-MB-435 cells assessed as early apoptotic cells at 2 uM after 24 hrs by annexin-V FITC/propidium iodide staining-based flow cytometry (reference value: 0.61 +/- 0.24%). The format is functional. In a few lines: as §1
The subject of test [4] is MDA-MB-435. As to the kind of experiment: Induction of apoptosis in human MDA-MB-435 cells assessed as chromatin condensation at 0.25 to 1 uM by DAPI staining-based fluorscence microscopy. Type of test: functional, cell-based. In a few lines:
(§3)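 Treated MDA-MB-435 cells washed in ice-cold PBS, fixed 20 min in 4% paraformaldehyde, stained 30 min at 37 °C with DAPI (50 µg/mL) containing 100 µg/mL RNase A. After PBS washes, examined by fluorescence microscopy (excitation 340 nm, emission 488 nm).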

Test [5] deals with MDA-MB-435. As to the kind of experiment: Cell cycle arrest in human MDA-MB-435 cells assessed as accumulation at sub-G1 phase at 1 uM after 24 hrs by propidium iodide staining-based flow cytometry (reference value: 0.79%). Type of test: functional.
The subject of test [6] is MDA-MB-435. As to the kind of experiment: Induction of apoptosis in human MDA-MB-435 cells assessed as decrease in procaspase 3 expression after 12 to 24 hrs by Western blotting analysis. Type of test: functional, cell-based. In a few lines: as §2
Test [7] concerns MDA-MB-435. As to the kind of experiment: Induction of apoptosis in human MDA-MB-435 cells assessed as PARP cleavage after 12 to 24 hrs by Western blotting analysis. Type of test: functional, cell-based. Put shortly:
as §2

Test [8] is filed under the species Bos taurus. The experiment in a line: Induction of calf thymus DNA topoisomerase 1 poisoning activity using pBR322 as substrate assessed as appearance of nicked open circular DNA at 100 uM after 30 mins by Agarose gel electrophoresis. In a few lines: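 Calf thymus Topo I (1 unit) with 0.5 µg pBR322 in relaxation buffer (10 mM Tris-HCl pH 7.9, 150 mM NaCl, 0.1% BSA, 1 mM spermidine, 5% glycerol), 37 °C for 30 min. Stopped with 10% SDS, digested with proteinase K (50 µg/mL) 20 min, run on ethidium bromide-containing 1% agarose gel, 5 V/cm, 2 h. Nicked open circular and linear DNA positions scored; at least duplicate.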

Test [9] concerns the target DNA topoisomerase 2-alpha (Homo sapiens) (UniProt P11388). As to the kind of experiment: Inhibition of recombinant human DNA topoisomerase 2-alpha-mediated relaxation of supercoiled pBR322 DNA at 10 to 100 uM after 30 mins by Agarose gel electrophoresis. In a few lines: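 Relaxation assay with 0.5 µg supercoiled pBR322 and 1 unit recombinant human Topo IIα, 20 µL. Incubated 30 min at 30 °C; stopped with 7 mM EDTA. 1% agarose gel, 5 V/cm, 2 h, TAE; ethidium bromide stain, UV. DMSO stocks. At least duplicate.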

In test [10] the test system is MDA-MB-435. The experiment in a line: Cell cycle arrest in human MDA-MB-435 cells assessed as accumulation at sub-G1 phase at 0.5 uM after 24 hrs by propidium iodide staining-based flow cytometry (reference value: 0.79%). Type of test: functional.
For test [11], the system named is MDA-MB-435. The experiment in a line: Cell cycle arrest in human MDA-MB-435 cells assessed as accumulation at S phase at 0.5 uM after 24 hrs by propidium iodide staining-based flow cytometry (reference value: 57.11%). The format is functional.
Test [12] relates to MDA-MB-435. As to the kind of experiment: Cell cycle arrest in human MDA-MB-435 cells assessed as accumulation at S phase at 1 uM after 24 hrs by propidium iodide staining-based flow cytometry (reference value: 57.11%). The format is functional.
Test [13] deals with MDA-MB-435. The experiment in a line: Cell cycle arrest in human MDA-MB-435 cells assessed as accumulation at S phase at 0.25 uM after 24 hrs by propidium iodide staining-based flow cytometry (reference value: 57.11%). The format is functional.
Test [14] deals with MDA-MB-435. As to the kind of experiment: Induction of apoptosis in human MDA-MB-435 cells assessed as late apoptotic cells at 2 uM after 24 hrs by annexin-V FITC/propidium iodide staining-based flow cytometry (reference value: 0.34 +/- 0.08%). The format is functional. Put shortly: as §1
The subject of test [15] is MDA-MB-435. The experiment in a line: Cell cycle arrest in human MDA-MB-435 cells assessed as increase in cyclin B1 expression at 0.25 to 1 uM after 12 to 24 hrs by Western blotting analysis. Type of test: functional, cell-based. Put shortly:
as §2

In test [16] the target is DNA topoisomerase 2-alpha (Homo sapiens) (UniProt P11388). The experiment in a line: Induction of recombinant human DNA topoisomerase 2-alpha poisoning activity using pBR322 as substrate assessed as appearance of linear DNA at 100 uM after 30 mins by Agarose gel electrophoresis. In a few lines: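 Same format as the Topo IIα inhibition assay: 0.5 µg supercoiled pBR322 with 1 unit recombinant human Topo IIα. Incubated 37 °C for 30 min, stopped with 10% SDS, then proteinase K (50 µg/mL) for 20 min. Run on 1% agarose gel containing ethidium bromide, 5 V/cm, 2 h, TAE. Linear and nicked open circular DNA positions scored. At least duplicate.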
Sequence of DNA topoisomerase 2-alpha (Homo sapiens) (P11388 whole entry): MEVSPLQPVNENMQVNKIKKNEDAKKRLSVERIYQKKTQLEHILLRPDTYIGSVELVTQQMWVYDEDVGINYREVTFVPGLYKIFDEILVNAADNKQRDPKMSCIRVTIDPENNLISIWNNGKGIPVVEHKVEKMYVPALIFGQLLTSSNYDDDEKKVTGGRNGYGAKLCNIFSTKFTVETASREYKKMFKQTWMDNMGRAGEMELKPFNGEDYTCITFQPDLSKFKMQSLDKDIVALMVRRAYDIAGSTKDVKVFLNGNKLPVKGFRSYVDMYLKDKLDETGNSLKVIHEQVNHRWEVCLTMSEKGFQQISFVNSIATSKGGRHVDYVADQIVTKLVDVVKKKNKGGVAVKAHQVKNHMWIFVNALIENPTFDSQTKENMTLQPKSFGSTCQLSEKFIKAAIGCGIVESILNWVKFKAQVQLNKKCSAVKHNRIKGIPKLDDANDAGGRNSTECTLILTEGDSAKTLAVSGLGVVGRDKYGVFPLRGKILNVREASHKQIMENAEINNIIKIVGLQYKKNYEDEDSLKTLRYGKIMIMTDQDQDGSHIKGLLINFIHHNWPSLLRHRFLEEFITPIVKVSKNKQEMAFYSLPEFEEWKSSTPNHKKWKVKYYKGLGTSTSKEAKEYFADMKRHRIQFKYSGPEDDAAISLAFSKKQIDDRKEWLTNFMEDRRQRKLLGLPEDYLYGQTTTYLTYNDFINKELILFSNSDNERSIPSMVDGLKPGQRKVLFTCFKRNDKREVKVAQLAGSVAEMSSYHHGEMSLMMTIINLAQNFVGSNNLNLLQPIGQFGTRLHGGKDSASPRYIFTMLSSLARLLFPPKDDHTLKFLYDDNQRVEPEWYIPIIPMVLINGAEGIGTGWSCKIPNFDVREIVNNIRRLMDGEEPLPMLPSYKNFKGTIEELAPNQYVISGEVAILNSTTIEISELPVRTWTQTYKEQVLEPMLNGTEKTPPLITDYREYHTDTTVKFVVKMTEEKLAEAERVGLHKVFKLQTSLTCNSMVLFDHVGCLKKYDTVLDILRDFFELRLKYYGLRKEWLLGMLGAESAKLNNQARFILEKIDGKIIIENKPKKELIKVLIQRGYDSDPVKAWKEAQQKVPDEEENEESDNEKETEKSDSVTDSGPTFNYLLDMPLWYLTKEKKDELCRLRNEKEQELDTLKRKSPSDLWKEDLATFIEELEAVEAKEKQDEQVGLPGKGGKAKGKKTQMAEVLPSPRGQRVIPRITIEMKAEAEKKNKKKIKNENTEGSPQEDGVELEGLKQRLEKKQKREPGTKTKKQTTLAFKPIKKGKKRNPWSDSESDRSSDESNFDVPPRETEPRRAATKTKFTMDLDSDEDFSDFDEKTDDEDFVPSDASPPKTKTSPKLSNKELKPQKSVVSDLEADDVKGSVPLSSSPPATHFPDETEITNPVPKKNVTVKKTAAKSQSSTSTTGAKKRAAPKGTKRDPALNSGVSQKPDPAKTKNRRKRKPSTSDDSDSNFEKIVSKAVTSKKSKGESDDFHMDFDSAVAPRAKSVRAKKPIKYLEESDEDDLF

Test [17] relates to MDA-MB-435. The experiment in a line: Induction of apoptosis in human MDA-MB-435 cells assessed as dead cells at 2 uM after 24 hrs by annexin-V FITC/propidium iodide staining-based flow cytometry (reference value: 0.61 +/- 0.24%). Type of test: functional.
The subject of test [18] is MDA-MB-435. The experiment in a line: Cell cycle arrest in human MDA-MB-435 cells assessed as accumulation at G1 phase at 0.5 uM after 24 hrs by propidium iodide staining-based flow cytometry (reference value: 28.06%). Type of test: functional.
Test [19] relates to MDA-MB-435. The experiment in a line: Induction of apoptosis in human MDA-MB-435 cells assessed as nuclear fragmentation at 0.25 to 1 uM by DAPI staining-based fluorscence microscopy. The format is functional, cell-based. In a few lines: as §3
The test system of test [20] is MDA-MB-435. The experiment in a line: Cell cycle arrest in human MDA-MB-435 cells assessed as increase in CDC2 expression at 0.25 to 1 uM after 12 to 24 hrs by Western blotting analysis. The format is functional, cell-based. In a few lines: as §2
In test [21] the test system is MDA-MB-435. The experiment in a line: Induction of human apoptosis in MDA-MB-435 cells assessed as upregulation of Bak protein expression at 0.25 to 1 uM after 12 hrs by Western blotting analysis. Type of test: functional, cell-based. Put shortly: as §2
In test [22] the test system is MDA-MB-435. The experiment in a line: Cell cycle arrest in human MDA-MB-435 cells at 0.25 to 1 uM after 24 hrs by propidium iodide staining-based flow cytometry in presence of N-acetylcysteine. The format is functional.
Test [23] concerns MDA-MB-435. As to the kind of experiment: Induction of apoptosis in human MDA-MB-435 cells at 0.25 to 1 uM after 24 hrs by annexin-V FITC/propidium iodide staining-based flow cytometry in presence of N-acetylcysteine. Type of test: functional, cell-based.

Molecules are shown by their SMILES. The source made the active and inactive calls. No cut-off for these calls is given here.

On to `Oc1ccc(-c2ccc(-c3ccc(O)c(O)c3)cc2)cc1`, for which the viability at 2 µM in test [1] was determined as 71.8%. Moreover, the outcome in test [2], in test [4], in test [15], in [19], in test [20] and in test [21] was Active. The outcome in [22] and in [23] was Active. Besides, the Activity in [3] is 12.87%; in test [5], 10.5%; in [6], “Dose-dependent effect”; in test [7], “Dose-dependent effect”; in test [10] it was 4.53%; in test [11], 26.38%. Also, the Activity in test [12] came to 12.58%; in test [13] it was 47.81%; in test [14], 14.35%; in [17] it was 1.7%; in test [18] it was 30.68%. In addition, the outcome in test [8] and in test [16] was inactive. Moreover, in test [9], the inhibition entry is “Active”.

The values above are taken from ChEMBL document CHEMBL2424614, “A novel p-terphenyl derivative inducing cell-cycle arrest and apoptosis in MDA-MB-435 cells through topoisomerase inhibition” (Eur J Med Chem, 2013).
